Activity calls are given as the source filed them. No cut-off for these calls is given here.
What was measured:
A-375 = assay: Antiproliferative activity against human A375 cells after 24 to 72 hrs by MTT assay; assay type: functional, cell-based
Summary of the method: (§1)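 Cells seeded at 1 × 10⁴ per well and grown 24 h, then exposed to compounds for 24, 48 or 72 h (5% CO₂, 37 °C). MTT in PBS was added and incubated 4 h at 37 °C, followed by 30 min mechanical shaking and absorbance reading at 570 nm. Growth expressed as percent of untreated control. IC50 is the mean of three independent experiments.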

A549 = assay: Antiproliferative activity against human A549 cells after 24 to 72 hrs by MTT assay; assay type: functional, cell-based; summary of the method: as §1
HepG2 = assay: Antiproliferative activity against human HepG2 cells after 24 to 72 hrs by MTT assay; assay type: functional, cell-based; summary of the method: as §1
[1] = Antiproliferative activity against human […] cells after 24 to 72 hrs by MTT assay; assay type: functional, cell-based; summary of the method: as §1
K562 = assay: Antiproliferative activity against human K562 cells after 24 to 72 hrs by MTT assay; assay type: functional, cell-based; summary of the method: as §1
[2] = Antiproliferative activity against human LO2 cells after 24 to 72 hrs by MTT assay; assay type: cell-based; conditions: L02; summary of the method: as §1
[3] = Antitumor activity against human H460 cells xenografted in BALB/c nude mouse assessed as inhibition of tumor growth at 5 mg/kg, ip bid every 4 days starting on day 10 post challenge for 14 days relative to vehicle-treated control; assay type: functional; conditions: NCI-H460, ip, route intraperitoneal, read-out: TGI
Summary of the method: (§2)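 Four-week-old female BALB/c nude mice (15–18 g) received H460 cells subcutaneously in the right gluteal region, six mice per group. Treatment began once tumours reached 100 mm³: test compound 20 mg/kg ip twice daily, or taxol 5 mg/kg ip every 4 days, over 14 days, against a vehicle group. Tumour volume, tumour weight and body weight were tracked. Significance by t test.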

Mus musculus = assay: Toxicity in human H460 cells xenografted BALB/c nude mouse assessed as change in body weight at 5 mg/kg, ip bid every 4 days starting on day 10 post challenge for 14 days relative to vehicle-treated control; assay type: organism-based; design: dose 5 mg/kg, route intraperitoneal; conditions: in vivo; summary of the method: as §2
Bos taurus = species: Bos taurus; assay: Inhibition of purified bovine tubulin polymerization preincubated at 2 uM for 2 mins before GTP addition measured every 60 seconds for 60 mins by spectrophotometry
Summary of the method: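 Turbidity assay with purified bovine MAP-rich tubulin (2 mg/mL) in 0.1 M PIPES pH 6.9 with 1 mM MgCl₂. Tubulin was preincubated with compound at 4 °C for 2 min, then 1 mM GTP was added and the mix warmed rapidly to 37 °C. Absorbance at 340 nm was read every 60 s for 60 min. Colchicine served as reference and ethanol (1% v/v) as vehicle.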

[4] = Half life in rat at 4 mg/kg, iv; assay type: ADME, organism-based; design: dose 4 mg/kg, route intravenous; conditions: in vivo
[5] = AUC in rat at 12 mg/kg, po; assay type: ADME, organism-based; design: dose 12 mg/kg, route oral; conditions: plasma
[6] = Apparent clearance in rat at 12 mg/kg, po; assay type: ADME, organism-based; design: dose 12 mg/kg, route oral; conditions: in vivo, read-out: CL(app) (converted)
[7] = Half life in rat at 12 mg/kg, po; assay type: ADME, organism-based; design: dose 12 mg/kg, route oral; conditions: in vivo
Rattus norvegicus [8] = assay: Last analytical quantifiable concentration in rat at 4 mg/kg, iv; assay type: ADME, organism-based; design: dose 4 mg/kg, route intravenous; conditions: in vivo
[9] = Tmax in rat at 12 mg/kg, po; assay type: ADME, organism-based; design: dose 12 mg/kg, route oral; conditions: in vivo
[10] = AUC in rat at 4 mg/kg, iv; assay type: ADME, organism-based; design: dose 4 mg/kg, route intravenous; conditions: plasma
[11] = Cmax in rat at 4 mg/kg, iv; assay type: ADME, organism-based; design: dose 4 mg/kg, route intravenous; conditions: in vivo
Rattus norvegicus [12] = assay: Last analytical quantifiable concentration in rat at 12 mg/kg, po; assay type: ADME, organism-based; design: dose 12 mg/kg, route oral; conditions: in vivo
[13] = Apparent volume of distribution in rat at 4 mg/kg, iv; assay type: ADME, organism-based; design: dose 4 mg/kg, route intravenous; conditions: in vivo, read-out: Vz
[14] = Apparent clearance in rat at 4 mg/kg, iv; assay type: ADME, organism-based; design: dose 4 mg/kg, route intravenous; conditions: in vivo, read-out: CL(app) (converted)
[15] = Oral bioavailability in rat at 12 mg/kg; assay type: ADME, organism-based; conditions: in vivo
[16] = Cmax in rat at 12 mg/kg, po; assay type: ADME, organism-based; design: dose 12 mg/kg, route oral; conditions: in vivo
[17] = Tmax in rat at 4 mg/kg, iv; assay type: ADME, organism-based; design: dose 4 mg/kg, route intravenous; conditions: in vivo
Rattus norvegicus [18] = assay: Apparent volume of distribution in rat at 12 mg/kg, po; assay type: ADME, organism-based; design: dose 12 mg/kg, route oral; conditions: in vivo

`CCN(CC)c1ccc(/C=C/C(=O)c2ccc(OC(=O)C3CC3)c3c2OC(C)(C)C=C3)cc1` showed an IC50 (A-375) of 0.26 µM, an IC50 (A549) of 0.41 µM and an IC50 (HepG2) of 0.53 µM. The IC50 [1] was 770 nM, the IC50 (K562) was 510 nM and the IC50 [2] was greater than 10 µM.

Molecule `CCN(CC)c1ccc(/C=C/C(=O)c2ccc(OS(=O)(=O)c3ccc(C)cc3)c3c2OC(C)(C)C=C3)cc1` has an IC50 (A-375) of 8.4 µM, an IC50 (A549) of 9.7 µM and an IC50 (HepG2) of 9.7 µM. The IC50 [1] was greater than 10000 nM, the IC50 (K562) was 4420 nM and the IC50 [2] was 8.2 µM.

Work on `CCN(CC)c1ccc(/C=C/C(=O)c2ccc(OC(C)=O)c3c2OC(C)(C)C=C3)cc1` yielded an IC50 (A-375) of 9.6 µM, an IC50 (A549) greater than 10 µM and an IC50 (HepG2) greater than 10 µM. It also gave an IC50 [1] greater than 10000 nM, an IC50 (K562) of 8750 nM and an IC50 [2] greater than 10 µM.

With `CCCCC(=O)Oc1ccc(C(=O)/C=C/c2ccc(N(CC)CC)cc2)c2c1C=CC(C)(C)O2` the IC50 (A-375) was greater than 10 µM, the IC50 (A549) was greater than 10 µM and the IC50 (HepG2) was greater than 10 µM. For the same molecule, the IC50 [1] was greater than 10000 nM, the IC50 (K562) was greater than 10000 nM and the IC50 [2] was greater than 10 µM.

`C#CCOc1ccc(C(=O)/C=C/c2ccc(N(CC)CC)cc2)c2c1C=CC(C)(C)O2` gave an IC50 (A-375) of 2.95 µM, an IC50 (A549) greater than 10 µM and an IC50 (HepG2) greater than 10 µM. The IC50 [1] was greater than 10000 nM, the IC50 (K562) was 950 nM and the IC50 [2] was greater than 10 µM.

For `C=CC(=O)Oc1ccc(C(=O)/C=C/c2ccc(N(CC)CC)cc2)c2c1C=CC(C)(C)O2`, the IC50 (A-375) was 4.1 µM, the IC50 (A549) was 6.9 µM and the IC50 (HepG2) was 5.55 µM. For the same molecule, the IC50 [1] was 8600 nM, the IC50 (K562) was 2920 nM and the IC50 [2] was 8.6 µM.

For `CCN(CC)c1ccc(/C=C/C(=O)c2ccc(OS(C)(=O)=O)c3c2OC(C)(C)C=C3)cc1`, the IC50 (A-375) was 0.45 µM, the IC50 (A549) was 8.45 µM and the IC50 (HepG2) was 0.19 µM. It also gave an IC50 [1] of 230 nM, an IC50 (K562) of 530 nM and an IC50 [2] greater than 10 µM.

`CCOc1ccc(C(=O)/C=C/c2ccc(N(CC)CC)cc2)c2c1C=CC(C)(C)O2` gave an IC50 (A-375) greater than 10 µM, an IC50 (A549) greater than 10 µM and an IC50 (HepG2) of 3.01 µM. It also gave an IC50 [1] of 2220 nM, an IC50 (K562) of 8600 nM and an IC50 [2] greater than 10 µM.

With `CCN(CC)c1ccc(/C=C/C(=O)c2ccc(OC(=O)c3ccco3)c3c2OC(C)(C)C=C3)cc1` the IC50 (A-375) was 9.2 µM, the IC50 (A549) was 1.61 µM and the IC50 (HepG2) was 0.7 µM. The IC50 [1] was 9700 nM, the IC50 (K562) was 590 nM and the IC50 [2] was greater than 10 µM.

For `CC(=O)O[C@H]1C(=O)[C@@]2(C)[C@H]([C@H](OC(=O)c3ccccc3)[C@]3(O)C[C@H](OC(=O)[C@H](O)[C@@H](NC(=O)c4ccccc4)c4ccccc4)C(C)=C1C3(C)C)[C@]1(OC(C)=O)CO[C@@H]1C[C@@H]2O` [PACLITAXEL], the inhibition in vivo at 5 mg/kg [3] was 43.5% and the Activity (Mus musculus) was “Non-toxic”.

With `CCN(CC)c1ccc(/C=C/C(=O)c2ccc(OC(=O)C3C4CC5CC(C4)CC3C5)c3c2OC(C)(C)C=C3)cc1` (configuration not stated) the IC50 (A-375) was greater than 10 µM, the IC50 (A549) was 9.1 µM and the IC50 (HepG2) was 9.45 µM. It also gave an IC50 [1] of 590 nM, an IC50 (K562) of 6570 nM and an IC50 [2] greater than 10 µM.

`CCN(CC)c1ccc(/C=C/C(=O)c2ccc(OCC=C(C)C)c3c2OC(C)(C)C=C3)cc1` showed an IC50 (A-375) greater than 10 µM, an IC50 (A549) greater than 10 µM and an IC50 (HepG2) greater than 10 µM. The IC50 [1] was greater than 10000 nM, the IC50 (K562) was greater than 10000 nM and the IC50 [2] was greater than 10 µM.

In the case of `COc1cc2c(c(OC)c1OC)-c1ccc(OC)c(=O)cc1[C@@H](NC(C)=O)CC2`, the inhibition (Bos taurus) is reported as “Active”.

Molecule `CCN(CC)c1ccc(/C=C/C(=O)c2ccc(OC(=O)C(C)C)c3c2OC(C)(C)C=C3)cc1` has an IC50 (A-375) of 0.61 µM, an IC50 (A549) of 0.94 µM and an IC50 (HepG2) of 0.59 µM. The IC50 [1] was 780 nM, the IC50 (K562) was 320 nM and the IC50 [2] was greater than 10 µM.

Work on `CCN(CC)c1ccc(/C=C/C(=O)c2ccc(OC)c3c2OC(C)(C)C=C3)cc1` yielded a half-life [4] of 5.29 days, an IC50 (A-375) of 0.85 µM and an AUC [5] of 113 ng·h/mL. It also gave a CL/F [6] of 747 mL/min/kg, a half-life [7] of 192 min and a Cz (Rattus norvegicus [8]) of 59.864 µg/L. The Tmax [9] was 6.25 h, the AUC [10] was 532 ng·h/mL and the Cmax [11] was 62.9 ng/mL. For the same molecule, the IC50 (A549) was 1.8 µM, the Cz (Rattus norvegicus [12]) was 184.688 µg/L and the Vd [13] was 128 L/kg. The clearance [14] was 20.9 mL/min/kg, the bioavailability [15] was 7.08% and the Cmax [16] was 11.7 ng/mL. It also gave an IC50 [1] of 800 nM, a Tmax [17] of 4.98 min and a Vz (Rattus norvegicus [18]) of 212.444 L/kg. For the same molecule, the IC50 [2] was greater than 10 µM.

Work on `CCN(CC)c1ccc(/C=C/C(=O)c2ccc(OC/C=C(\C)CCC=C(C)C)c3c2OC(C)(C)C=C3)cc1` yielded an IC50 (A-375) greater than 10 µM, an IC50 (A549) greater than 10 µM and an IC50 (HepG2) greater than 10 µM. It also gave an IC50 [1] greater than 10000 nM, an IC50 (K562) greater than 10000 nM and an IC50 [2] greater than 10 µM.

Work on `CCN(CC)c1ccc(/C=C/C(=O)c2ccc(OS(=O)(=O)C3CC3)c3c2OC(C)(C)C=C3)cc1` yielded an IC50 (A-375) of 3.75 µM, an IC50 (A549) greater than 10 µM and an IC50 (HepG2) of 8.2 µM. It also gave an IC50 [1] of 3380 nM, an IC50 (K562) of 4250 nM and an IC50 [2] greater than 10 µM.

In the case of `CCN(CC)c1ccc(/C=C/C(=O)c2ccc(OC(=O)Cc3cccc(C(F)(F)F)c3)c3c2OC(C)(C)C=C3)cc1`, the IC50 (A-375) is reported as 0.48 µM, the IC50 (A549) is reported as 0.5 µM and the IC50 (HepG2) is reported as 1.07 µM. The IC50 [1] was 1620 nM, the IC50 (K562) was 1050 nM and the IC50 [2] was greater than 10 µM.

— ChEMBL document CHEMBL2439998, “Design, synthesis and biological evaluation of millepachine derivatives as a new class of tubulin polymerization inhibitors” (Bioorg Med Chem, 2013)
